High-throughput results (PubChem BioAssay)
Hits are enriched below; roughly 2.9% of the tested compounds scored in any of these assays.
OX1R antag-1 = blocks the human orexin 1 receptor. OX1R-expressing cells, FRET antagonist read-out. inhibition, % at 6.6 µM. hit rate 1.8% among 330,000. AID 485270; in the data active = inhibition mostly above about 38%, no sharp cut-off; inactive = mostly below about 40%
Target sequence (O43613 whole entry, looked up): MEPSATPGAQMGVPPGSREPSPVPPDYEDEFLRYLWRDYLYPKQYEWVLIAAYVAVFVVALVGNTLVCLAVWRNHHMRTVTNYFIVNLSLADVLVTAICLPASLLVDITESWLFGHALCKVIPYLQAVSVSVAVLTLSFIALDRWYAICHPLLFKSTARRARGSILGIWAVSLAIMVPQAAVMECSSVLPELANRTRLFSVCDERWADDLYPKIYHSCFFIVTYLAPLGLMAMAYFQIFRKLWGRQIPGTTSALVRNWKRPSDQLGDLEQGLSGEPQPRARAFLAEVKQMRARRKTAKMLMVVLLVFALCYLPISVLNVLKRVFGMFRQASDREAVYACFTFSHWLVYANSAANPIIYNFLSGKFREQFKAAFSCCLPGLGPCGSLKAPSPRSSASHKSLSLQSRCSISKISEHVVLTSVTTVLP
M1 PAM parental = nonselective activator or artifact in parental CHO-K1 calcium assay; hit rate 0.02% among 360,000; AID 602247; ATP EC20, Fluo-8 calcium fluorescence; 0% at ATP EC20, 100% at ATP max; activation, % at 3 µM;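 active = activation above the run cutoff, the mean activation of all test compounds plus 3 SD, cut at about 40% in these data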;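 note: peak over basal fluorescence ratio in a 140 s read after ATP addition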
OX1R antag-2 = human HCRTR1 antagonism. inhibition, % at 5 µM. hit rate 0.43% among 330,000. CHO/OX1R cells, Fluo-8 calcium fluorescence, orexin A. O43613;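 active = inhibition above its plate's threshold, mean inhibition of all tested compounds on the plate plus 3 SD, cut at about 37% in these data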
CHO parental Ca = counter-screen: ATP calcium response change in parental CHO cells | parental CHO-K1, ATP-induced calcium, Fluo-8 fluorescence | inhibition, % at 5.6 µM | hit rate 0.63% among 330,000 | AID 463079;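 active = inhibition above that plate's mean sample inhibition plus 3 SD, cut at about 26% in these data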
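Test system: parental CHO cells; detection: calcium-sensitive Fluo-8 fluorescence; evaluation: percent inhibition of calcium signal; also added: ATP as calcium-mobilizing challenge; repeats: one well per compound; control set: ATP-challenged DMSO wells low, unchallenged DMSO wells high; compound: single nominal dose of 5.6 µM per compound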
M1 ag parental = counter-screen for M1 agonists: effect in parental CHO-K1 cells | Fluo-8 calcium fluorescence; scaled to maximal ATP response, vehicle zero | activation, % at 3 µM | hit rate 0.48% among 360,000; in the data active = activation above about 15%;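 note: untransfected CHO-K1 host cells lacking M1 receptor as counterscreen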
CHO-K1 Ca antag = nonselective inhibitor or artifact in parental CHO-K1 cells. ATP-induced calcium, Fluo-8 fluorescence. hit rate 0.6% among 360,000. inhibition, % at 3 µM. AID 602250;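 active = inhibition above a per-plate cutoff, the plate's mean sample inhibition plus 3 SD, cut at about 24% in these data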
Each line names hits and unclear results; the compound was inactive in the other large screens.

CCN(CC)S(=O)(=O)c1cccc(C(=O)N/N=C/c2ccc([N+](=O)[O-])o2)c1	OX1R antag-1 72.8
Cc1csc(=NC(=O)c2ccccc2)n1Cc1ccco1	none
CCc1nnc(N/N=C/c2ccc(O)c(OC)c2)n1N	OX1R antag-1 59
CCOC(=O)c1ccc(NC(=O)Nc2ncc(Cl)cc2Cl)cc1	none (no result: M1 PAM parental, M1 ag parental, CHO-K1 Ca antag)
CS(=O)(=O)NCc1nnc(SCc2c(F)cccc2Cl)o1	none
O=c1cc2c(nn1Cc1cccc(Cl)c1)-c1ccccc1CC2	CHO-K1 Ca antag 47
CC(Oc1ccccc1)C(=O)Nc1ccc(C(N)=O)cc1 (stereo unspecified)	none
CCOC(=O)C1=C[C@@H](C2CCCC2)N(S(=O)(=O)c2ccc([N+](=O)[O-])cc2)[C@H]1c1ccccc1	CHO-K1 Ca antag 31 (no result: OX1R antag-1, OX1R antag-2, CHO parental Ca)
O=[N+]([O-])c1ccc(/C=[N+](\[O-])[C@@H]2CCCC[C@@H]2/[N+]([O-])=C/c2ccc([N+](=O)[O-])o2)o1	OX1R antag-1 42.1
CCC(C)c1ccccc1NC(=O)CN(CC)CC(=O)Nc1ccc2c(c1)OCCO2 (stereo unspecified)	none
CC(C)(C)c1ccc(C(=O)N2CCN(c3ncccn3)CC2)cc1	none
O=C(COc1ccc2ccccc2c1)N1CCN(c2ccccc2O)CC1	CHO-K1 Ca antag 23.7
O=C(CN1CCOCC1)NNC(=O)c1ccc(Cl)cc1	none
Cc1ccccc1C(=O)Nc1cccc(-c2cn3ccccc3n2)c1	OX1R antag-1 72.5
COc1cccc(N2C(=O)C(c3ccccc3)=C(c3nc4ccccc4s3)C2NC(C)=O)c1 (stereo unspecified)	OX1R antag-1 53
COc1ccccc1C(O)(c1ccccc1)c1ccccc1OC	none (no result: OX1R antag-1, OX1R antag-2, CHO parental Ca)
CCOc1ccc(S(=O)(=O)NN=C2CCN(C(C)=O)CC2)cc1	none
O=C1N/C(=N\S(=O)(=O)c2ccccc2)S/C1=C\c1cc([N+](=O)[O-])ccc1O	OX1R antag-2 59, CHO parental Ca 46, M1 ag parental 19
CC(C)c1ccc(OCc2nnc(SCC(=O)N3CCCCC3)o2)cc1	none
CC1CC(C)CN(C(=O)C2CCN(S(=O)(=O)N3CCC4(CC3)OCCO4)CC2)C1 (stereo unspecified)	none
CCC(C)(C)NC(=O)c1cc(C(=O)OC)cc([N+](=O)[O-])c1	none
CN(C(=O)CN1C(=O)S/C(=C\c2ccc(F)cc2)C1=O)C1CCS(=O)(=O)C1 (stereo unspecified)	none
CCCCc1cc(O)c(CCCC)c(O)c1	OX1R antag-2 102, CHO parental Ca 80, M1 ag parental 47, CHO-K1 Ca antag 48
COc1ccc(Nc2oc(COc3ccc(C)cc3)nc2C#N)cc1	CHO parental Ca 38
CCCCCC(=O)NC(=S)NC1C2CC3CC(C2)CC1C3 (stereo unspecified)	none
CCOc1cc(/C=N/Nc2nnc(C)n2N)ccc1OC(C)=O	none (no result: OX1R antag-1, OX1R antag-2, CHO parental Ca)
CC(C)c1ccc(OCC(O)CNC(C)c2ccccc2)cc1 (stereo unspecified)	M1 ag parental 21
COc1ccc(CCNC(=O)COc2ccc(S(=O)(=O)NC(C)C)cc2Cl)cc1OC	OX1R antag-1 47
COC(=O)c1ccccc1NC(=O)CSc1ncn[nH]1	none
O=C(CSc1ccc(Cl)cc1)NNC(=O)c1cccnc1	none
CCCCCCC#Cc1cncc(C(=O)NNC(=O)Nc2cc(Cl)cc(Cl)c2)c1	none
N=C1S/C(=C\c2ccc(-c3cccc(Cl)c3)o2)C(=O)N1c1nccs1	none
CCCCOc1ncnc2c1[nH]c1ccc(OCC)cc12	none
CCOC(=O)c1sc(N)nc1C(F)(F)F	none (no result: OX1R antag-1, OX1R antag-2, CHO parental Ca)
Cc1cc(C(=O)CSc2nc3ccccc3[nH]2)c(C)n1CC1CCCO1 (stereo unspecified)	OX1R antag-1 54, OX1R antag-2 59, CHO parental Ca 85, M1 ag parental 20, CHO-K1 Ca antag 58
FC(F)(F)c1cc(-c2cccs2)nc2ncnn12	OX1R antag-1 62
O=C(CNC(=O)c1cccc(Cl)c1)Nc1ccc(F)c(F)c1F	none
O=C1CC(N2CCN(C3CC(=O)N(CCc4ccccc4)C3=O)CC2)C(=O)N1CCc1ccccc1 (stereo unspecified)	none
COc1ccc(Cl)cc1NC(=O)CN(C)C(=O)c1sccc1-c1ccccc1	OX1R antag-1 38.7
C/C=C(/C)C(=O)OC1c2c(ccc3ccc(=O)oc23)OC(C)(C)C1OC(=O)/C(C)=C\C (stereo unspecified)	OX1R antag-1 44, CHO parental Ca 75
CCc1nnc(N/N=C/c2cc(Br)c(O)cc2O)n1N	OX1R antag-1 72
O=C1[C@H]2[C@@H](c3ccc(C(F)(F)F)cc3)N[C@]3(CCCN(Cc4ccc(F)cc4)C3=O)[C@H]2C(=O)N1Cc1ccccc1	none (no result: OX1R antag-1, OX1R antag-2, CHO parental Ca)
O=C(N/N=C/c1ccc([N+](=O)[O-])o1)c1ccc(O)cc1	OX1R antag-1 74.0
CCC(CC)=NNc1ccc([N+](=O)[O-])cc1[N+](=O)[O-]	none
Cc1nc(NCCc2ccc(Cl)cc2)c2nnn(Cc3ccccc3)c2n1	none
O=C(c1ccccc1)c1ccc(OCC(=O)N2CCOCC2)cc1	none
CCN(CC(=O)NCc1ccc(F)cc1)C(=O)/C=C/c1cc(OC)ccc1OC	none (no result: OX1R antag-1, OX1R antag-2, CHO parental Ca)
Cc1cc(OCc2cc(C(=O)N3CCC(Oc4cccnc4)CC3)no2)cc(C)c1Cl	CHO parental Ca 56, CHO-K1 Ca antag 26
Cc1ccccc1NC(=S)N(Cc1ccccc1)Cc1cccnc1	none
COc1ccc2ccccc2c1/C=N/NC(=O)c1nnn(-c2nonc2N)c1CN(C)C	none
O=C(Cn1cnc2c(nnn2Cc2ccccc2F)c1=O)OCc1ccccc1	OX1R antag-2 68.5, CHO parental Ca 79.5
CCOC(=O)N1CCC(N2CCN(S(=O)(=O)c3ccc([N+](=O)[O-])cc3)CC2)CC1	OX1R antag-1 54
O=C(Nc1ccc(Cl)c(Cl)c1)O/N=C/c1ccncc1	CHO parental Ca 31, CHO-K1 Ca antag 28
CCNc1ccc(C(=O)OCC(=O)NCCN2C(=O)CSC2=O)cc1[N+](=O)[O-]	OX1R antag-1 68
O=C(CSc1ccc(-c2ccccc2)nn1)N1CCOCC1	OX1R antag-1 48.6
CNC(=O)/C(C#N)=C\c1cc(C)n(-c2ccc(N3CCOCC3)cc2)c1C	CHO-K1 Ca antag 31
Nc1nc(N)nc(-c2ccccc2O)n1	none
CSc1cccc(NC(=O)CN(C)S(=O)(=O)c2ccc(F)cc2)c1	none
O=C(/C=C/c1c[nH]c2ccccc12)c1ccccc1	none
Cc1ccc(C(=O)N(CCc2ccccc2)Cc2ccccc2)cc1S(=O)(=O)N1CCCCC1	CHO parental Ca 35
Cc1ccsc1C(=O)NNC(=O)CCN1CCN(c2ccccc2)CC1	none
COc1cc(C(=O)NCc2cc3ccccc3n2C)cc(OC)c1OC	M1 ag parental 16
CC(=O)Nc1ccc2nc3c(=O)n(C)c(=O)n(C)c3nc2c1	OX1R antag-1 60
